# Screens deposited in PubChem BioAssay by several laboratories.
# hERG rescue: hERG rescue from dofetilide block, primary screen, cell-based, CHO-hERG, FluxOR thallium flux, dofetilide IC70 | dofetilide IC70 present | Voltage-gated inwardly rectifying potassium channel KCNH2 (Homo sapiens), Q12809 | AID 1511, 2009 | activation (rescue from dofetilide block), less the hit threshold, % at 10 µM | 0.51% of 310,000 active;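 active = activation above the mean of controls blocked by dofetilide plus 5 SD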;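 also: thallium influx through hERG after potassium depolarization seen as dye fluorescence rise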
# Cl transport mod: KCC2 cotransporter modulators, thallium flux, primary screen, cell-based, HEK293 KCC2, FluoZin-2 fluorescence, MLSMR; KCC2 cells, thallium flux FluoZin-2 fluorescence; AID 1456, 2008; B-score of Tl+ flux slope (higher = more flux/activation; lower = inhibition) at 10 µM; Solute carrier family 12 member 5 (Homo sapiens), Q9H2X9; 2.2% of 190,000 active;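 active = thallium flux slope and its plate-corrected score both differing from the plate sample mean at a set confidence after two filtering rounds, in either direction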;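 also: slope of fluorescence scaled to starting intensity during 10 to 20 s after thallium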
# KCNQ1 inh: inhibitors of human KCNQ1 channel, primary screen, cell-based, thallium flux, high-throughput; CHO-K1 KCNQ1, FluxOR thallium flux fluorescence; active compounds read high; 1.3% of 310,000 active; Potassium voltage-gated channel subfamily KQT member 1 (Homo sapiens), P51787; B-score at 10 µM;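 active = compounds whose thallium flux B-score, printed positive for inhibition, exceeds three library SD while starting fluorescence stays within three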;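 also: channel opened by potassium depolarization with thallium stimulus after 20 min compound exposure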
# KCNK9 block: KCNK9 potassium channel inhibitors, primary screen, HEK293 cells, thallium flux. B-score at 10 µM. FluxOR thallium flux fluorescence; active compounds read low. 1.2% of 310,000 active. Potassium channel subfamily K member 9 (Homo sapiens), Q9NPC2. AID 488922, 2010;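 active = ratio B-score over 3 SD below the library mean, with starting fluorescence within 5 SD of its mean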;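 also: negative B-score means less thallium flux so channel inhibition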
# KCNQ1 pot: potentiators or activators of KCNQ1 channel, primary screen, cell-based, thallium flux, high-throughput. CHO-K1 KCNQ1, thallium flux FluxOR fluorescence; active compounds read high. B-score at 10 µM. 0.35% of 310,000 active. AID 2648, 2010;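 active = fluorescence ratio B-score, a plate-corrected score, at least three library SD, with initial intensity B-score within 5 SD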
#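 assay system = CHO-K1 cells stably expressing KCNQ1 | medium = assay buffer, equal DMSO in all wells | timing = 37 °C overnight plating, 90-min dark dye load, 20-min compound pretreatment | measured by = kinetic FluxOR thallium fluorescence, 10-s 1-Hz baseline, 110-s post-stimulus read | measure = fluorescence change relative to baseline, converted to B score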
# KCNK3 inh: human KCNK3 channel inhibitors, primary screen, CHO cells, FluxOR thallium flux, B-score; AID 602410, 2012; Potassium channel subfamily K member 3 (Homo sapiens), O14649; 0.84% of 340,000 active; FluxOR fluorescence; active compounds read low; B-score at 10 µM;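 active = B-score under library mean minus 4 SD, starting fluorescence ratio at most library mean plus 5 SD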;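 also: more negative B-score means stronger inhibition of thallium flux through KCNK3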
# KCC2 sec1: KCC2 modulators in sodium-free buffer, confirmation, cell-based, HEK293 KCC2, thallium flux, secondary assay; shares compounds with Cl transport mod; FluoZin2 fluorescence; active compounds read high; normalised thallium flux (F/F0 slope) at 10 µM; 15% of 3,700 active; AID 1713, 2009;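 active = thallium flux slope above the same plate's solvent-only control mean plus 3 SD; inconclusive = the two replicate wells disagree; inactive = no significant difference from solvent-only control wells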
# KCC2 bumet counter: thallium flux persisting under bumetanide in KCC2 cells, confirmation, counter-screen for KCC2 modulator project, cell-based, HEK293 KCC2, FluoZin2, secondary assay 3; normalized thallium flux at 10 µM; HEK293-KCC2 + bumetanide/ouabain; active compounds read high; shares compounds with Cl transport mod; 49% of 3,700 active;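 active = thallium entry rate above the same plate's blocked-transporter control wells by more than 3 SD; inconclusive = the two repeat wells disagree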;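 also: raw slope of fluorescence over initial fluorescence between 10 and 20 s after thallium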
# KCC2 secondary2: KCC2 modulators without ouabain present, confirmation, cell-based, HEK293 KCC2, thallium flux, FluoZin2, secondary assay 2; normalized thallium flux at 10 µM; thallium flux FluoZin2 fluorescence; actives lie on both sides; F/F0 rise rate, 10–20 s post-thallium; shares compounds with Cl transport mod; AID 1715, 2009; 23% of 3,700 active;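 active = thallium flux slope more than 3 SD above or below the plate's solvent-only control mean, mostly below; inconclusive = the two repeat wells disagreed; inactive = no significant shift from solvent-only controls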;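 also: raw slope with 0.1% DMSO as baseline and bumetanide as block control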
# HEK counter1: thallium flux modulation in parental HEK cells, confirmation, counter-screen for KCC2 modulator project, cell-based, counterscreen 1; shares compounds with Cl transport mod; HEK293 parental cells, thallium flux FluoZin2, ouabain; baseline-ratio fluorescence slope, 10–20 s after thallium; thallium flux rate (normalised fluorescence) at 10 µM; 46% of 3,700 active; AID 1716, 2009;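 active = thallium flux rate significantly above the same plate's solvent-only control wells, beyond their mean plus 3 SD; inconclusive = the two replicate wells gave conflicting results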
# KCC2 retest ouab: KCC2 inhibitors and activators, ouabain retest, confirmation, HEK-KCC2 cells; shares compounds with Cl transport mod; HEK293-KCC2, thallium flux FluoZin2 fluorescence; bidirectional: low = inhibitor, high = activator; raw Tl+ flux slope (below DMSO = inhibition, above = activation) at 10 µM; 48% of 3,700 active; AID 1717, 2009;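 active = thallium flux slope beyond 3 SD from same-plate DMSO control mean in most replicates, usually higher, sometimes lower; inconclusive = repeat tests gave conflicting results; inactive = no significant difference from controls in most replicates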;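 also: slope of initial-normalized fluorescence between seconds 10 and 20 after thallium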
# HEK counter2: native HEK Tl+ uptake effects, second counter-screen – HEK cells, counterscreen 2, counter-screen for KCC2 modulator project, confirmation; AID 1718, 2009; HEK293 parental, thallium flux FluoZin-2 fluorescence slope; 33% of 3,700 active; thallium flux slope at 10 µM; shares compounds with Cl transport mod;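 active = thallium flux slope above the same plate's solvent-control mean plus 3 SD in both duplicate wells; inconclusive = duplicate wells that disagreed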;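 also: run without ouabain in cells lacking the KCC2 cotransporter; slope of fluorescence scaled to its starting value between 10 and 20 s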
# Numbers without * were called inactive; i = inactive; ? = inconclusive; . = no result given. This is a sample that favours compounds with a hit; in the whole collection about 4.1% have one here.
SMILES,hERG rescue,Cl transport mod,KCNQ1 inh,KCNK9 block,KCNQ1 pot,KCNK3 inh,KCC2 sec1,KCC2 bumet counter,KCC2 secondary2,HEK counter1,KCC2 retest ouab,HEK counter2
CO/N=C/c1ccc(N2CCOCC2)c([N+](=O)[O-])c1,-14,1.3,i,i,i,i,.,.,.,.,.,.
CCCn1nnc(NC(=O)c2ccc(F)cc2)n1,-4,-4.1*,i,i,i,i,?,?,0.03,0.007,0.024,0.01
CCOc1cc(N(CC)CC)ccc1/C=C(/C#N)c1nc2ccccc2[nH]1,-38,.,i,i,i,i,0.0077*,-0.0033*,0.029,?,0.0081*,0.011
O=C(Nc1ccc(Nc2ccccc2)cc1)c1ccc(Cl)cc1Cl,-3,.,i,i,i,i,.,.,.,.,.,.
CCOC(=O)C(NC(=O)c1ccccc1)C(C)(C)SCc1ccccc1 (configuration not stated),.,.,.,.,.,i,.,.,.,.,.,.
CC(C)C[C@@H](NC(=O)C1CCC(CNC(=O)[C@H](Cc2ccccc2)NC(=O)OC(C)(C)C)CC1)C(=O)O (some centres not stated),-4,.,i,i,i,i,.,.,.,.,.,.
COc1ccc(Nc2cc(C)c3ccc(O)cc3n2)cc1,-21,-2.8,i,i,i,i,0.0079,0.0055,0.033,?,0.023,0.01
CCC(CC)C(=O)Nc1cc(=O)n(C)c(=O)n1C,-8,4.1*,i,i,i,i,0.0062,0.0049,0.028,0.0078,0.019,0.011
Cc1cc(OC(C)C(=O)Nc2ccncc2)ccc1Cl (configuration not stated),-5,.,i,i,i,i,.,.,.,.,.,.
O=C(N/N=C(\c1ccccc1)c1ccccn1)c1cccc([N+](=O)[O-])c1,-1,12*,i,i,i,i,?,0.028*,0.036,0.02*,0.031*,0.021*
Cc1[nH]n(-c2ccccc2)c(=O)c1C=Nc1cccc(F)c1,-7,4.6*,i,i,i,i,0.012,0.033*,0.03,0.016*,0.028,?
O=[N+]([O-])c1ccccc1/C=C/C=N/n1c(-c2ccccc2)n[nH]c1=S,-6,9.3*,i,i,i,i,0.013*,0.095*,0.033,0.011*,0.041*,0.012*
COc1nc(OCC#N)nc(N(C)C)n1,-5,1.2,i,i,i,i,.,.,.,.,.,.
O=C(NC1CCCC1)NS(=O)(=O)c1ccccc1Cl,-4,5.7*,i,i,i,i,0.0076,0.0059,0.028,0.0066,0.02,0.0094
COc1ccc([C@H]2[C@H](C(=O)OC(C)(C)C)N3N=Cc4ccccc4C3C23C(=O)c2ccccc2C3=O)cc1OC (some centres not stated),1,-0.6,i,i,i,i,.,.,.,.,.,.
CCOc1[nH]n(-c2ccccc2)c(=O)c1C=Nc1ccc(OC)cc1,-10,4.1*,i,i,i,i,0.0066,0.01*,0.032,0.0093*,0.021,?
Cc1ccc(COc2ccc(CNCCCN3CCCCCC3=O)cc2)cc1,-14,.,i,i,i,i,.,.,.,.,.,.
O=c1c(O)c(-c2ccc3c(c2)OCO3)oc2ccccc12,9.4*,.,i,i,33*,i,0.032*,0.17*,0.052*,0.1*,0.1*,0.05*
Cc1ccccc1-n1c(-c2csc3ccccc23)n[nH]c1=S,-7,15*,i,i,i,i,0.016*,0.045*,0.031,0.015*,0.043*,?
CCN(C[C@H]1N[C@@](C)(C(=O)OC)[C@H]2C(=O)N(C)C(=O)[C@@H]12)C(=O)Nc1ccc(OC)cc1,.,.,.,.,.,i,.,.,.,.,.,.
CCCCNC(=S)N/N=C/c1sccc1C,-6,10*,i,i,i,i,0.01,0.017*,0.034,0.019*,?,?
O=S(=O)(NC(=S)NC1CCCCC1)c1ccc(Br)cc1,4,11*,i,i,i,i,0.012*,0.028*,0.031,0.023*,0.033*,0.012*
CN(C)S(=O)(=O)c1ccc(NC(=S)NC(=O)c2cccs2)cc1,-7,4*,i,i,i,i,0.0094,0.016*,0.029,0.0084*,?,0.0097
Cc1nn(Cc2ccccc2Cl)c(C)c1NC(=O)CCCn1nc([N+](=O)[O-])c(Cl)c1C,-8,-0.098,i,i,i,i,.,.,.,.,.,.
CCOC(=O)NC(=S)Nc1ccc(OC)cc1,-1,15*,i,i,i,i,0.0078,0.021*,0.035,0.016*,?,0.017*
Cc1ccc2oc(-c3ccc(C)c(NC(=S)NC(=O)c4cccs4)c3)nc2c1,-9,4.6*,i,i,i,i,0.011,0.012*,0.034,?,?,0.011
CCN(CC)S(=O)(=O)c1ccc(NC(=O)CSc2ncnc3ccccc23)cc1,-8,-5.2*,i,i,i,i,0.0092,0.0071,?,0.0066,0.013*,0.011
